pEC50, pKi: −log10 of the molar value.
Legend:
[1] = molecular target: T1, Neurotensin receptor type 2 (Rattus norvegicus, UniProt Q63384); experiment: Agonist activity at rat NTS2 stably expressed in CHOK1 cells assessed as induction of calcium release by FLIPR assay; assay type: functional, cell-based, CHO-K1; conditions: for EC50: cho-k1; for pEC50: read-out: EC50
T1 sequence (Q63384 whole entry): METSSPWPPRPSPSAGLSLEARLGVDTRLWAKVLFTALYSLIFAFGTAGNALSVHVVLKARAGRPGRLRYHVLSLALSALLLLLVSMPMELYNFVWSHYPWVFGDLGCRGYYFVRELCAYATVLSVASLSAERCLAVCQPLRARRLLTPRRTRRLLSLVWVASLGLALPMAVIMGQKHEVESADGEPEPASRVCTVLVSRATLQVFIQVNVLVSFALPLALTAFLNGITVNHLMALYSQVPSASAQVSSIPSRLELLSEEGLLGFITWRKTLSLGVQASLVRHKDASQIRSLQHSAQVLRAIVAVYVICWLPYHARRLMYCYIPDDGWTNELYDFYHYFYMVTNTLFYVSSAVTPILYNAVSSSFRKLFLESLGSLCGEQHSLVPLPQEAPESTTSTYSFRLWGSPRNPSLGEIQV

[2] = molecular target: Neurotensin receptor type 1 (Rattus norvegicus) (UniProt P20789); experiment: Antagonist activity at rat NTS1 stably expressed in CHOK1 cells assessed as inhibition of NT-induced calcium release by FLIPR assay; assay type: functional, cell-based; conditions: CHO-K1
Sequence of Neurotensin receptor type 1 (Rattus norvegicus) (P20789 whole entry): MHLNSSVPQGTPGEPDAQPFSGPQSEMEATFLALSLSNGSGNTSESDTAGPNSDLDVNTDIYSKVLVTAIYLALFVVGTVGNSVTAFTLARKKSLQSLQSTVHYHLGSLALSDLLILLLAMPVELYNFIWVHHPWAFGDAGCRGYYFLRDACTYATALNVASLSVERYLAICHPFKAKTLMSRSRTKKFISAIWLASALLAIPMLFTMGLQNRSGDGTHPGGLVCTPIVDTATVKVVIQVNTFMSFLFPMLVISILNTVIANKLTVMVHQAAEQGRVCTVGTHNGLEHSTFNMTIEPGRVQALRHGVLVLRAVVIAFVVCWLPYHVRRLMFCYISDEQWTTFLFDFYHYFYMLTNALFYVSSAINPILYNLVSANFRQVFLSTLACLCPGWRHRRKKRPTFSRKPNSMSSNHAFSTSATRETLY
Summary of the method: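 Rat NTS1 CHO-k1 cells, plated at 30000/well on the assay day. Cells were loaded with Calcium 5 dye (1:40 in HBSS, 20 mM HEPES, 2.5 mM probenecid, pH 7.4) for 45 min at 37 °C, then preincubated with compound for 15 min. […] Fluorescence (ex 485/em 525 nm) read for 60 s on FlexStation II; three-parameter logistic fit; at least three experiments in duplicate.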

[3] = molecular target: T2, Neurotensin receptor type 2 (Rattus norvegicus) (UniProt Q63384); experiment: Agonist activity at rat NTS2 stably expressed in CHOK1 cells assessed as induction of calcium release by FLIPR assay relative to SR142948a; assay type: functional, cell-based; conditions: CHO-K1
T2 sequence (whole entry): T1 sequence (Q63384 whole entry)
Summary of the method: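 Rat NTS2 expressed in CHO-k1 cells, plated at 25000/well the day before the assay. Cells were loaded with Calcium 5 dye (1:20 in HBSS, 20 mM HEPES, 2.5 mM probenecid, pH 7.4) for 45 min at 37 °C, then pretreated with 10% DMSO added 1:10. Full-log compound dilutions were read on FLIPR Tetra every second for 100 s. Emax is expressed as % of the full-agonist standard; EC50 from a three-parameter logistic fit; at least three experiments in duplicate.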

[4] = molecular target: T1, Neurotensin receptor type 2; experiment: Displacement of [125I]NT at rat NTS2 overexpressed in CHOK1 cells after 30 mins by gamma counting; assay type: cell-based, CHO-K1
[5] = molecular target: Neurotensin receptor type 1 (Rattus norvegicus, UniProt P20789); experiment: Agonist activity at rat NTS1 stably expressed in CHOK1 cells assessed as induction of calcium release by FLIPR assay; assay type: functional, cell-based; conditions: cho-k1
Sequence of Neurotensin receptor type 1 (P20789 whole entry): as above

SMILES	Ke [2]	Emax [3]	also measured
CC[C@H](C)[C@H](NC(=O)[C@H](Cc1ccc(O)cc1)NC(=O)[C@@H]1CCCN1C(=O)[C@H](CCCN=C(N)N)NC(=O)[C@@H](N)CCCN=C(N)N)C(=O)N[C@@H](CC(C)C)C(=O)O	–	–	EC50 [1]: Not Active
COc1cccc(OC)c1-c1cc(C(=O)N[C@H](C(=O)O)C2CCCCC2)nn1-c1ccc(F)cc1	3340 nM	22%	–
COc1cccc(OC)c1-c1cc(C(=O)NC2(C(=O)O)CCCC2)nn1-c1ccnc2cc(Cl)ccc12	222 nM	76%	–
COc1cccc(OC)c1-c1cc(C(=O)NC2(C(=O)O)C3CC4CC(C3)CC2C4)nn1-c1ccc(F)cc1 (configuration not stated)	191 nM	34%	–
COc1cccc(OC)c1-c1cc(C(=O)NC2(C(=O)O)C3CC4CC(C3)CC2C4)nn1-c1ccnc2cc(Cl)ccc12 (configuration not stated) [REMINERTANT]	–	100%	pEC50 [1]: 6.92; pKi [4]: 7.21
COc1ccc(-c2cc(C(=O)N[C@H](C(=O)O)C3CCCCC3)nn2-c2ccnc3cc(Cl)ccc23)c(OC)c1	–	12%	–
COc1cccc(OC)c1-c1cc(C(=O)NC2(C(=O)O)CCCCC2)nn1-c1ccc(F)cc1	–	15%	–
COc1ccccc1-c1cc(C(=O)N[C@H](C(=O)O)C2CCCCC2)nn1-c1cccc2ccccc12	1400 nM	18%	–
COc1cccc(OC)c1-c1cc(C(=O)NC2(C(=O)O)C3CC4CC(C3)CC2C4)nn1-c1ccc(C(=O)N(C)CCCN(C)C)cc1C(C)C (configuration not stated)	–	100%	pEC50 [1]: 7.70; pKi [4]: 8.22
COc1ccccc1-c1cc(C(=O)N[C@H](C(=O)O)C2CCCCC2)nn1-c1ccnc2cc(Cl)ccc12	1680 nM	25%	–
COc1ccccc1-c1cc(C(=O)NC2(C(=O)O)CCCCC2)nn1-c1ccnc2cc(Cl)ccc12	4550 nM	35%	–
C[C@@H]1CN([C@H]2CC[C@](C#N)(c3ccc(F)cc3)CC2)CC[C@]1(C(=O)O)c1ccccc1 [LEVOCABASTINE]	–	16%	EC50 [5]: Not Active
COc1ccc(OC)c(-c2cc(C(=O)N[C@H](C(=O)O)C3CCCCC3)nn2-c2ccnc3cc(Cl)ccc23)c1	1280 nM	19%	–
COc1cccc(OC)c1-c1cc(C(=O)NC2(C(=O)O)CCCCC2)nn1-c1ccnc2cc(Cl)ccc12	157 nM	78%	–
COc1ccccc1-c1cc(C(=O)NC2(C(=O)O)CCCCC2)nn1-c1cccc2ccccc12	7380 nM	18%	–
O=C(N[C@H](C(=O)O)C1CCCCC1)c1cc(-c2c(F)cccc2F)n(-c2ccnc3cc(Cl)ccc23)n1	–	15%	–
COc1cccc(OC)c1-c1cc(C(=O)NC2C3CC4CC(C3)CC2C4)nn1-c1ccnc2cc(Cl)ccc12 (configuration not stated)	–	–	EC50 [1]: Not Active
COc1cccc(OC)c1-c1cc(C(=O)N[C@H](C(=O)O)C2CCCCC2)nn1-c1cccc2ccccc12	58 nM	45%	–
CCc1c(C(=O)N[C@H](C(=O)O)C2CCCCC2)nn(-c2ccnc3cc(Cl)ccc23)c1-c1c(OC)cccc1OC	–	15%	pEC50 [1]: 7.03; pKi [4]: 5.93
COc1cccc(OC)c1-c1cc(C(=O)NC2(C(=O)O)CCCCCC2)nn1-c1ccnc2cc(Cl)ccc12	42 nM	89%	–
COc1cccc(OC)c1-c1cc(C(=O)N[C@H](C(=O)O)C2CCCCC2)nn1-c1ccnc2cc(Cl)ccc12	23 nM	86%	–
COc1cccc(OC)c1-c1cc(C(=O)NC2(C(=O)O)CCCCC2)nn1-c1cccc2ccccc12	230 nM	35%	–

Source: ChEMBL document CHEMBL3286167 (J Med Chem, 2014)
